Assay results: PMC12079591 (ACS Omega, 2025)
Where two headings read alike, the source gives them in different places.

Columns and labels:
MDA-MB-231 cells = experiment: Cell cycle analysis by flow cytometry; type: cell-based, human; details: MDA-MB-231, 24 h treatment
Summary of the method: (§1)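 Cells were seeded in 12-well plates overnight, then exposed to test compound for 24 h. Cells were trypsinized, washed in cold PBS and fixed overnight in 70% ethanol at −20 °C. After two PBS washes they were stained 30 min at 37 °C with 50 μg/mL propidium iodide plus 20 μg/mL RNase A. About 10,000 cells were acquired by flow cytometry. Results are means ± SD; two-tailed unpaired t test.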

H1975 = experiment: Cell proliferation assay; type: cell-based; details: read-out: IC50 H1975; lung carcinoma; mean ± SD (n ≥ 2)
Summary of the method: (§2)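 Mycoplasma-negative, STR-authenticated cells were seeded at 4000−6000/well and kept overnight at 37 °C, 5% CO2. Graded test compound concentrations or solvent control were added to triplicate wells. Adherent lines were read by SRB (OD 510 nm) and suspension lines by MTT (OD 570 nm). IC50 was obtained by nonlinear regression. Results are means ± SD (n ≥ 2).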

HCT116 = experiment: Cell proliferation assay; type: cell-based; details: read-out: IC50 HCT116; colorectal carcinoma; mean ± SD (n ≥ 2)
Summary of the method: as §2

MDR1 = experiment: Western blot of MDR1 in K562/ADR; type: cell-based; details: 48 h, concentration-dependent
Summary of the method: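 K562 and K562/ADR cells were seeded in 12-well plates overnight and treated with a concentration gradient of test compound for 48 h. Lysates in SDS sample buffer (equal protein) were separated by SDS-PAGE and transferred to PVDF. MDR1 was probed with primary and HRP-conjugated secondary antibodies and detected by ECL.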

K562/ADR = experiment: Cell proliferation assay, multidrug-resistant K562/ADR; type: cell-based; details: for RF (resistance factor): K562/ADR versus K562; for IC50: read-out: IC50 K562/ADR, multidrug-resistant subline, mean ± SD (n ≥ 2)
Summary of the method: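 K562/ADR cells were derived from parental K562 by stepwise increases in ADR concentration. Proliferation was measured by the SRB (adherent) or MTT (suspension) method: 4000−6000 cells/well seeded overnight at 37 °C, 5% CO2, graded test compound in triplicate wells. IC50 was obtained by nonlinear regression. The resistance factor compares K562/ADR with parental K562. Results are means ± SD (n ≥ 2).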

NUGC-3 = experiment: Cell proliferation assay; type: cell-based; details: read-out: IC50 NUGC-3; gastric carcinoma; mean ± SD (n ≥ 2)
Summary of the method: as §2

NCI-H460 = experiment: Cell proliferation assay; type: cell-based; details: read-out: IC50 NCI-H460; lung carcinoma; mean ± SD (n ≥ 2)
Summary of the method: as §2

SUDHL-4 = experiment: Cell proliferation assay; type: cell-based; details: read-out: IC50 SUDHL-4; diffuse large B cell lymphoma; mean ± SD (n ≥ 2)
Summary of the method: as §2

DOHH2 = experiment: Cell proliferation assay; type: cell-based; details: read-out: IC50 DOHH2; diffuse large B cell lymphoma; mean ± SD (n ≥ 2)
Summary of the method: as §2

[1] = tested on: P-AKT, P-STAT3, P-STAT5, P-P38; experiment: Western blot of JAK/STAT5, PI3K/AKT and p38 MAPK pathways; type: cell-based, human; details: MDA-MB-231 and PC-3 cells, 24 h, concentration-dependent
Summary of the method: (§3)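 MDA-MB-231 and PC-3 cells were seeded in 12-well plates overnight, then exposed to a concentration gradient of test compound. Cells were lysed in SDS sample buffer, and equal protein amounts were run on SDS-PAGE and transferred to PVDF. Membranes were probed with primary antibodies, then HRP-conjugated secondary antibodies, and detected by ECL chemiluminescence.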

PC-3 cells = experiment: Cell cycle analysis by flow cytometry; type: cell-based, human; details: PC-3, 24 h treatment
Summary of the method: as §1

MV-4-11 = experiment: Cell proliferation assay; type: cell-based; details: read-out: IC50 MV-4-11; acute myeloid leukemia; mean ± SD (n ≥ 2)
Summary of the method: as §2

KATO III = experiment: Cell proliferation assay; type: cell-based; details: read-out: IC50 KATO III; gastric carcinoma; mean ± SD (n ≥ 2)
Summary of the method: as §2

HPAF-II = experiment: Cell proliferation assay; type: cell-based; details: read-out: IC50 HPAF-II; pancreatic carcinoma; mean ± SD (n ≥ 2)
Summary of the method: as §2

A-431 = experiment: Cell proliferation assay; type: cell-based; details: read-out: IC50 A-431; squamous cell carcinoma; mean ± SD (n ≥ 2)
Summary of the method: as §2

[2] = tested on: cyclin A2, cyclin B1, and cyclin D1; experiment: Western blot of cell cycle-related proteins; type: cell-based, human; details: MDA-MB-231 and PC-3 cells, 24 h, dose-dependent
Summary of the method: as §3

MDA-MB-231 = experiment: Cell proliferation assay; type: cell-based, human; details: read-out: IC50 MDA-MB-231; breast carcinoma; mean ± SD (n ≥ 2)
Summary of the method: as §2

K562 = experiment: Cell proliferation assay; type: cell-based; details: read-out: IC50 K562, mean ± SD (n ≥ 2)
Summary of the method: as §2

PC-3 = experiment: Cell proliferation assay; type: cell-based, human; details: read-out: IC50 PC-3; prostate carcinoma; mean ± SD (n ≥ 2)
Summary of the method: as §2

[3] = Boron biodistribution of compound 1d by ICP-mass; type: in vivo, mice; details: 3 h postinjection
Summary of the method: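 Mice bearing subcutaneous tumours got a single intraperitoneal injection of 2 mg test compound in saline/DMSO and were sacrificed at 3 h. Blood was taken by cardiac puncture, and major organs and tumour were harvested and weighed. Tissue was digested 2 days at room temperature in 1 mL 1:1 concentrated H2SO4/HNO3, diluted 100-fold in water and filtered (0.22 μm). Boron was measured by ICP-OES and ICP-MS as μg/g tissue.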

IC50 (H1975)	IC50 (HCT116)	IC50 (NCI-H460)	IC50 (SUDHL-4)	IC50 (MV-4-11)	IC50 (A-431)	IC50 (MDA-MB-231)	IC50 (K562; chronic myeloid leukemia)	IC50 (PC-3)	Substance	IC50 (NUGC-3)	IC50 (DOHH2)	IC50 (KATO III)	IC50 (HPAF-II)	also measured
5.63 ± 0.3 µM	2.86 ± 0.23 µM	3.19 ± 0.18 µM	4.29 ± 0.54 µM	5.45 ± 0.26 µM	4.86 ± 0.21 µM	5.46 ± 0.61 µM	4.52 ± 0.8 µM	4.99 ± 2.76 µM	3-(1,2-Dicarba-closo-dodecarboranyl)-4-oxo-4H-chromen-7-yl Sulfurofluoridate [Compound 1m]	2.54 ± 0.37 µM	1.93 ± 0.12 µM	3.55 ± 0.15 µM	2.67 ± 0.55 µM	effect on cell cycle distribution (MDA-MB-231 cells): caused G0/G1 cell cycle arrest; expression of MDR1 (MDR1): significantly inhibited; RF (resistance factor) (K562/ADR): 0.67; IC50 (K562/ADR): 3.04 ± 0.0347 µM; P-P38 expression [1]: upregulating; expression of P-AKT, P-STAT3, and P-STAT5 [1]: reduced; effect on cell cycle distribution (PC-3 cells): caused G0/G1 cell cycle arrest; expression of cyclin A2, cyclin B1, and cyclin D1 [2]: downregulated; IC50 (K562; parental cell line): 4.52 ± 0.806 µM
						75.2 ± 20.8 µM		66.6 ± 8.79 µM	3-(1,2-Dicarba-closo-dodecarboranyl)-4H-chromen-4-one [Compound 1a]					
5.13 ± 1.08 µM	4.21 ± 0.11 µM	5.93 ± 2.15 µM	6.16 ± 0.34 µM	5.65 ± 0.02 µM	4.84 ± 1.07 µM	5.34 ± 1.03 µM	7 ± 0.27 µM	5.14 ± 2.93 µM	3-(1,2-Dicarba-closo-dodecarboranyl)-5,7-dihydroxy-4H-chromen-4-one [Compound 1g]	4.79 ± 0.44 µM	5.23 ± 0.62 µM	5.02 ± 0.38 µM	4.14 ± 0.93 µM	
						55.8 ± 6.71 µM		53.1 ± 0.73 µM	3-(1,2-Dicarba-closo-dodecarboranyl)-5,7-dimethoxy-4H-chromen-4-one [Compound 1e]					
						> 100 µM		> 100 µM	3-(1,2-Dicarba-closo-dodecarboranyl)-5-hydroxy-7-methoxy-4H-chromen-4-one [Compound 1f]					
5.27 ± 0.63 µM	3.42 ± 0.22 µM	4.24 ± 0.9 µM	5.4 ± 0.48 µM	4.25 ± 0.34 µM	4.09 ± 0.46 µM	5.59 ± 1.82 µM	5.29 ± 0.86 µM	5.24 ± 1.9 µM	3-(1,2-Dicarba-closo-dodecarboranyl)-7-hydroxy-4H-chromen-4-one [Compound 1d]	3.36 ± 0.02 µM	2.78 ± 0.26 µM	4.38 ± 0.04 µM	3.56 ± 0.38 µM	effect on cell cycle distribution (MDA-MB-231 cells): caused G0/G1 cell cycle arrest; brain/blood uptake ratio (boron) [3]: 0.45; boron content in blood ([3]; 2 mg intraperitoneal, mice): 2.28 ± 0.99 µg/g; boron content in brain ([3]; 2 mg intraperitoneal, mice): 1.03 ± 0.43 µg/g; boron content in liver ([3]; 2 mg intraperitoneal, mice): 56.37 ± 4.71 µg/g; boron content in pancreas ([3]; 2 mg intraperitoneal, mice): 40.74 ± 4.67 µg/g; boron content in tumor ([3]; 2 mg intraperitoneal, mice): 2.18 ± 1.18 µg/g; expression of MDR1 (MDR1): significantly inhibited; RF (resistance factor) (K562/ADR): 0.93; IC50 (K562/ADR): 4.91 ± 0.094 µM; P-P38 expression [1]: upregulating; expression of P-AKT, P-STAT3, and P-STAT5 [1]: reduced; effect on cell cycle distribution (PC-3 cells): caused G0/G1 cell cycle arrest; expression of cyclin A2, cyclin B1, and cyclin D1 [2]: downregulated; IC50 (K562; parental cell line): 5.29 ± 0.861 µM
						16 ± 0.16 µM		10.9 ± 3.31 µM	3-(1,2-Dicarba-closo-dodecarboranyl)-7-methoxy-2H-chromene [Compound 1j]					
						47.5 ± 7.39 µM		54.7 ± 6.26 µM	3-(1,2-Dicarba-closo-dodecarboranyl)-7-methoxy-4H-chromen-4-one [Compound 1b]					
						14.6 ± 1.58 µM		13.5 ± 1.02 µM	3-(1,2-Dicarba-closo-dodecarboranyl)-7-methoxychroman-4-ol [Compound 1h]					
